Assay results reported in article PMC10583827 (RSC Medicinal Chemistry, 2023).
Entries after “also recorded” stand apart in the source; their conditions may differ.

Legend:
[1] = Host macrophage cytotoxicity, resazurin assay; assay type: cell-based; details: human, PMA-differentiated THP-1 cells (macrophages)
[2] = Cyclic voltammetry; assay type: physicochemical; details: acetonitrile; for ipa/ipc, ratio of anodic to cathodic current / ΔEp, wave potential separation (Epa − Epc): scan rate 100 mV s−1; for E1/2, half wave potential (E1/2 = (Epa + Epc)/2) / Epa, anodic wave potential / Epc, cathodic wave potential: scan rate 100 mV s−1, V vs. Ag/AgCl
Summary of the method: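 Test compound at 0.5 mM in anhydrous acetonitrile with 0.1 M […] as background electrolyte. Three-electrode cell: glassy carbon working, Pt wire counter, Ag/AgCl reference. Scanned from −1.7 to +1.0 V at 100 mV s−1 with a 20 mV E step, 6 cycles per compound, at 25 °C. Half-wave potentials were taken from the voltammograms.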

[3] = test system: L. donovani strain 9515 amastigotes; assay: Intramacrophage antileishmanial assay; assay type: cell-based, Leishmania donovani; details: antimonial-resistant L. donovani; activity retained 72 hours post lysis
[4] = test system: Vero cells; assay: General/basal cytotoxicity, resazurin assay
[5] = test system: L. major strain IR173 amastigotes; assay: Intramacrophage antileishmanial assay; assay type: cell-based, Leishmania major; details: activity retained 72 hours post macrophage lysis

Compound	IC50 at 72 h [1]	ipa/ipc, ratio of anodic to cathodic current [2]	ΔEp, wave potential separation (Epa − Epc) [2]	E1/2, half wave potential (E1/2 = (Epa + Epc)/2) [2]	Epa, anodic wave potential [2]	Epc, cathodic wave potential [2]	Cidal anti-amastigote activity against L. donovani [3]	Toxicity to mammalian cells, class in words [4]	Cidal anti-amastigote activity against L. major [5]
NC(=O)N/N=C/c1ccc([N+](=O)[O-])o1 [NFZ, nitrofurazone, reference compound]	> 100 µM	–	–	–	–	–	–	–	–
O=C(Cn1ccnc1[N+](=O)[O-])NCc1ccccc1 [Bzn, benznidazole, reference compound]	> 100 µM	–	–	–	–	–	–	–	–
O=[N+]([O-])c1ccc(/C=N/N=C/c2ccccc2)s1 [1b, (1E,2E)-1-Benzylidene-2-[(5-nitrothiophen-2-yl)methylene]hydrazine]	> 100 µM	1.032	0.22 V	−0.95 V	−0.84 V	−1.06 V	cidal	moderate toxicity	–
O=[N+]([O-])c1ccc(/C=N/N=C/c2ccc([N+](=O)[O-])s2)cc1 [9b, (1E,2E)-1-(4-Nitrobenzylidene)-2-[(5-nitrothiophen-2-yl)methylene]hydrazine]	–	0.951	0.24 V	−0.94 V	−0.82 V	−1.06 V	–	–	–
O=[N+]([O-])c1ccc(/C=N/N=C/c2ccc(Cl)cc2)o1 [3a, (1E,2E)-1-(4-Chlorobenzylidene)-2-[(5-nitrofuran-2-yl)methylene]hydrazine]	> 100 µM	0.967	0.28 V	−0.94 V	−0.80 V	−1.08 V	–	low toxicity; also recorded: non-toxic	cidal
O=[N+]([O-])c1ccc(/C=N/N=C/c2ccc(F)cc2)o1 [2a, (1E,2E)-1-(4-Fluorobenzylidene)-2-[(5-nitrofuran-2-yl)methylene]hydrazine]	–	0.990	0.28 V	−0.92 V	−0.78 V	−1.06 V	–	–	cidal
O=Cc1ccc([N+](=O)[O-])s1 [NTA, 5-nitrothiophene-2-carboxaldehyde, reference compound]	–	0.755	0.20 V	−0.96 V	−0.86 V	−1.06 V	–	–	–
COc1ccc(/C=N/N=C/c2ccc([N+](=O)[O-])o2)cc1 [6a, (1E,2E)-1-(4-Methoxybenzylidene)-2-[(5-nitrofuran-2-yl)methylene]hydrazine]	> 100 µM	0.965	0.34 V	−0.85 V	−0.68 V	−1.02 V	cidal	–	–
O=[N+]([O-])c1ccc(/C=N/N=C/c2ccc(O)cc2)s1 [8b, 4-(E)-(E)-[(5-Nitrothiophen-2-yl)methylene]hydrazonomethylphenol]	–	1.002	0.24 V	−0.94 V	−0.82 V	−1.06 V	cidal	moderate toxicity	–
O=[N+]([O-])c1ccc(/C=N/N=C/c2ccc(OCc3ccccc3)cc2)o1 [7a, (1E,2E)-1-[4-(Benzyloxy)benzylidene]-2-[(5-nitrofuran-2-yl)methylene]hydrazine]	> 100 µM	–	0.26 V	−0.91 V	−0.78 V	−1.04 V	–	low toxicity	–
O=[N+]([O-])c1ccc(/C=N/N=C/c2ccc(OCc3ccccc3)cc2)s1 [7b, (1E,2E)-1-[4-(Benzyloxy)benzylidene]-2-[(5-nitrothiophen-2-yl)methylene]hydrazine]	> 100 µM	–	–	–	–	–	–	low toxicity	–
COc1ccc(/C=N/N=C/c2ccc([N+](=O)[O-])s2)cc1 [6b, (1E,2E)-1-(4-Methoxybenzylidene)-2-[(5-nitrothiophen-2-yl)methylene]hydrazine]	–	0.990	0.24 V	−0.92 V	−0.80 V	−1.04 V	–	–	–
O=[N+]([O-])c1ccc(/C=N/N=C/c2ccc(O)cc2)o1 [8a, 4-{(E)-{(E)-[(5-Nitrofuran-2-yl)methylene]hydrazono}methyl}phenol]	–	0.943	0.26 V	−0.95 V	−0.82 V	−1.08 V	–	–	–
O=[N+]([O-])c1ccc(/C=N/N=C/c2ccc(Br)cc2)s1 [4b, (1E,2E)-1-(4-Bromobenzylidene)-2-[(5-nitrothiophen-2-yl)methylene]hydrazine]	–	0.961	0.24 V	−0.92 V	−0.80 V	−1.04 V	–	–	–
Cc1ccc(/C=N/N=C/c2ccc([N+](=O)[O-])o2)cc1 [5a, (1E,2E)-1-(4-Methylbenzylidene)-2-[(5-nitrofuran-2-yl)methylene]hydrazine]	> 100 µM	1.007	0.24 V	−0.94 V	−0.82 V	−1.06 V	–	low toxicity	–
Cc1ccc(/C=N/N=C/c2ccc([N+](=O)[O-])s2)cc1 [5b, (1E,2E)-1-(4-Methylbenzylidene)-2-[(5-nitrothiophen-2-yl)methylene]hydrazine]	–	1.000	0.24 V	−0.90 V	−0.78 V	−1.02 V	–	–	–
O=[N+]([O-])c1ccc(/C=N/N=C/c2ccccc2)o1 [1a, (1E,2E)-1-Benzylidene-2-[(5-nitrofuran-2-yl)methylene]hydrazine]	> 100 µM	1.016	0.24 V	−0.88 V	−0.76 V	−1.00 V	–	–	–
O=[N+]([O-])c1ccc(/C=N/N=C/c2ccc(F)cc2)s1 [2b, (1E,2E)-1-(4-Fluorobenzylidene)-2-[(5-nitrothiophen-2-yl)methylene]hydrazine]	> 100 µM	1.022	0.22 V	−0.89 V	−0.78 V	−1.00 V	–	low toxicity	–
O=[N+]([O-])c1ccc(/C=N/N=C/c2ccc(Cl)cc2)s1 [3b, (1E,2E)-1-(4-Chlorobenzylidene)-2-[(5-nitrothiophen-2-yl)methylene]hydrazine]	–	0.889	0.22 V	−0.85 V	−0.74 V	−0.96 V	–	–	–
O=Cc1ccc([N+](=O)[O-])o1 [NFA, 5-nitro-2-furaldehyde, reference compound]	–	0.967	0.28 V	−0.88 V	−0.74 V	−1.02 V	–	–	–
